One assay concerns DU-145. As to the kind of experiment: Cytotoxicity in human DU145 cells incubated for 48 hrs by MTT assay. It counts as functional, cell-based. The settings on record: DU-145, 48 h. The gist of the method:
(§1)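 Cells (1 × 10^4/well) were seeded in medium with 10% FBS and left 24 h at 37 °C. Compound diluted in medium was then added, alongside a vehicle control, for 48 h. MTT (5 mg/mL stock) was added for 4 h, formazan dissolved in DMSO and absorbance read at 570 nm. IC50 taken as the concentration giving 50% inhibition.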
(Tetrazolium assays rely on reduction of a dye to a coloured formazan, in cell work by metabolically active cells.)

Another assay has as its system HCT-15. Put plainly: Cytotoxicity in human HCT15 cells incubated for 48 hrs by MTT assay. The settings on record: HCT-15, 48 h. It counts as functional, cell-based. The gist of the method: as §1
In a further assay the test system is HCT-116. Put plainly: Cytotoxicity in human HCT116 cells incubated for 48 hrs by MTT assay. It is filed as functional, cell-based. Conditions: HCT-116, 48 h. The gist of the method: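 Cells (1 × 10^4/well) were seeded in medium with 10% FBS and left 24 h at 37 °C. Compound diluted in medium was then added, alongside a vehicle control, for 48 h. MTT (5 mg/mL stock) was added for 4 h, formazan dissolved in DMSO and absorbance read at 570 nm.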

A further assay relates to MDA-MB-453. Put plainly: Cytotoxicity in human MDA-MB-453 cells incubated for 48 hrs by MTT assay. It counts as functional, cell-based. The settings on record: MDA-MB-453, 48 h. The gist of the method: as §1
The test system of another assay is PC-3. As to the kind of experiment: Cytotoxicity in human PC3 cells incubated for 48 hrs by MTT assay. Conditions: PC-3, 48 h. It is filed as functional, cell-based. The gist of the method: as §1
Another assay has as its system BT-549. Put plainly: Cytotoxicity in human BT549 cells incubated for 48 hrs by MTT assay. It is filed as functional, cell-based. The settings on record: BT-549, 48 h. In a few lines:
as §1

A further assay has as its system Calf thymus DNA. Put plainly: Binding affinity to calf thymus DNA assessed as increase in relative viscosity of DNA-compound complex at 5 uM by viscometry. It counts as nucleic-acid assay. The settings on record: Bos taurus. In a few lines: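 Viscosity titration of test compound (5 µM) into CT-DNA (50 µM) in 100 mM Tris-HCl pH 7.0. Rolling-ball viscometer, ball fall time read at angles of 20° to 70°, Peltier-held temperature, viscosity calculated at 25 °C.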

The source made the active and inactive calls. The calls are words filed in the database; no cut-off is given here.

Turning to `COc1cc2cc(-c3nc4cc(C)cc(C)c4[nH]3)c3cc(OC)c(OC)cc3c2cc1OC`, the IC50 – broadly, the concentration needed to halve the response being measured – was > 20 µM in the assay with DU-145; > 20 µM with HCT-15; > 20 µM with HCT-116; > 20 µM in the assay on MDA-MB-453; 18.3 µM with PC-3; 7.15 µM in the assay with BT-549.
Regarding `COc1cc2cc(-c3nc4cc(Cl)ccc4n3Cc3cc(C)cc(C)c3)c3cc(OC)c(OC)cc3c2cc1OC`, the IC50 in the assay on DU-145 is > 20 µM; with HCT-15, 15.6 µM; with HCT-116 it was > 20 µM; in the assay on MDA-MB-453 it was 16.5 µM; in the assay on PC-3, 12.8 µM; in the assay with BT-549 it was > 20 µM.
With `COc1cc2cc(-c3nc4cc(Cl)ccc4n3Cc3ccccc3)c3cc(OC)c(OC)cc3c2cc1OC`, the IC50 in the assay on DU-145 is > 20 µM; with HCT-15, 10.3 µM; in the assay with HCT-116 it was > 20 µM; in the assay on MDA-MB-453, 17.3 µM; with PC-3, 11.5 µM; in the assay on BT-549, > 20 µM.
`COc1cc2cc(-c3nc4ccc(Br)cc4[nH]3)c3cc(OC)c(OC)cc3c2cc1OC`: the IC50 in the assay with DU-145 was > 20 µM; in the assay with HCT-15, > 20 µM; in the assay on HCT-116 it was > 20 µM; in the assay on MDA-MB-453 it was 15.1 µM; in the assay with PC-3, 15.7 µM; in the assay with BT-549 it was > 20 µM.
In the case of `COc1cc2cc(-c3nc4ccc(C(=O)O)cc4[nH]3)c3cc(OC)c(OC)cc3c2cc1OC`, the IC50 in the assay with DU-145 is 12.7 µM; in the assay on HCT-15, 8.34 µM; in the assay with HCT-116, 9.92 µM; in the assay with MDA-MB-453 it was 10.6 µM; in the assay on PC-3, 10.2 µM; with BT-549, > 20 µM.
Regarding `COC(=O)c1ccc2nc(-c3cc4cc(OC)c(OC)cc4c4cc(OC)c(OC)cc34)[nH]c2c1`, the IC50 is 17.2 µM in the assay on DU-145; > 20 µM in the assay on HCT-15; > 20 µM with HCT-116; > 20 µM in the assay with MDA-MB-453; 16.7 µM in the assay with PC-3; > 20 µM in the assay on BT-549.
As to `COc1ccc2nc(-c3cc4cc(OC)c(OC)cc4c4cc(OC)c(OC)cc34)[nH]c2c1`, the IC50 is > 20 µM with DU-145; 10.2 µM in the assay on HCT-15; 8.91 µM in the assay on HCT-116; 9.98 µM in the assay with MDA-MB-453; 13.1 µM in the assay on PC-3; 11.5 µM with BT-549.
As to `O=c1[nH]cc(F)c(=O)[nH]1` [FLUOROURACIL], the IC50 in the assay with DU-145 is 2.18 µM; with HCT-116, 8.62 µM.
For `COc1ccc2cc(-c3nc4cc(Cl)ccc4n3Cc3ccccc3)c3cc(OC)c(OC)cc3c2c1`, the IC50 with DU-145 is > 20 µM; in the assay with HCT-15 it was 14.1 µM; with HCT-116, > 20 µM; in the assay on MDA-MB-453 it was 7.2 µM; in the assay on PC-3 it was > 20 µM; in the assay on BT-549 it was > 20 µM.
For `COc1cc2cc(-c3nc4ccc(C)cc4[nH]3)c3cc(OC)c(OC)cc3c2cc1OC`, the IC50 in the assay with DU-145 was 8.21 µM; in the assay on HCT-15, > 20 µM; with HCT-116, > 20 µM; with MDA-MB-453, > 20 µM; with PC-3, > 20 µM; with BT-549, > 20 µM.
In the case of `COc1cccc2c1C(=O)c1c(O)c3c(c(O)c1C2=O)C[C@@](O)(C(=O)CO)C[C@@H]3O[C@H]1C[C@H](N)[C@H](O)[C@H](C)O1` [DOXORUBICIN], in the assay on Calf thymus DNA, the result was Active. The concentration for half-maximal inhibition (IC50) in the assay with DU-145 was found to be 1.91 µM.
Take `COc1cc2cc(-c3nc4ccc(F)cc4[nH]3)c3cc(OC)c(OC)cc3c2cc1OC`: the IC50 in the assay on DU-145 was > 20 µM; in the assay on HCT-15, 9.42 µM; with HCT-116 it was > 20 µM; in the assay with MDA-MB-453 it was > 20 µM; in the assay with PC-3 it was 14.6 µM; in the assay on BT-549 it was 10.8 µM.
As to `CN1CCN(c2ccc3[nH]c(-c4ccc5[nH]c(-c6ccc(O)cc6)nc5c4)nc3c2)CC1`, the result with Calf thymus DNA was inactive.
In the case of `COc1ccc2cc(-c3nc4ccccc4[nH]3)c3cc(OC)c(OC)cc3c2c1`, the IC50 with DU-145 was 17.2 µM; in the assay with HCT-15, > 20 µM; with HCT-116, > 20 µM; with MDA-MB-453 it was > 20 µM; in the assay with PC-3, > 20 µM; with BT-549 it was 11.4 µM.
Consider `COc1ccc2cc(-c3nc4ccc(Cl)cc4[nH]3)c3cc(OC)c(OC)cc3c2c1`, for which, in the assay with Calf thymus DNA, the result was Active. The IC50 with DU-145 was > 20 µM; with HCT-15, > 20 µM; with HCT-116, 11.3 µM; in the assay on MDA-MB-453 it was > 20 µM; in the assay with PC-3, 7.24 µM; in the assay with BT-549, 14.2 µM.
Regarding `COC(=O)Nc1nc2cc(C(=O)c3cccs3)ccc2[nH]1` [NOCODAZOLE], the IC50 with DU-145 was 1.14 µM; in the assay with HCT-116, 1.06 µM; in the assay on MDA-MB-453, 0.91 µM; in the assay on PC-3 it was 1.84 µM.
Take `COc1ccc2cc(-c3nc4ncc(Br)cc4[nH]3)c3cc(OC)c(OC)cc3c2c1`: the IC50 is > 20 µM with DU-145; > 20 µM in the assay on HCT-15; > 20 µM in the assay with HCT-116; > 20 µM in the assay on MDA-MB-453; 11.3 µM with PC-3; 7.91 µM in the assay on BT-549.
In the case of `CC[n+]1c(-c2ccccc2)c2cc(N)ccc2c2ccc(N)cc21`, the result with Calf thymus DNA was Active.
With `COc1cc2cc(-c3nc4ccccc4[nH]3)c3cc(OC)c(OC)cc3c2cc1OC`, the IC50 was 18.9 µM with DU-145; > 20 µM in the assay on HCT-15; > 20 µM with HCT-116; > 20 µM in the assay with MDA-MB-453; 12.8 µM in the assay on PC-3; > 20 µM with BT-549.
Regarding `COc1cc2cc(-c3nc4ncc(Br)cc4[nH]3)c3cc(OC)c(OC)cc3c2cc1OC`, the IC50 was 10 µM with DU-145; > 20 µM in the assay with HCT-15; > 20 µM in the assay on HCT-116; > 20 µM in the assay on MDA-MB-453; > 20 µM in the assay with PC-3; > 20 µM in the assay with BT-549.
On to `COc1cc2cc(-c3nc4ccc(Cl)cc4[nH]3)c3cc(OC)c(OC)cc3c2cc1OC`, for which the IC50 is > 20 µM in the assay on DU-145; > 20 µM in the assay on HCT-15; > 20 µM in the assay on HCT-116; 9.42 µM in the assay with MDA-MB-453; 18.9 µM in the assay with PC-3; > 20 µM in the assay on BT-549.
